Holding throughout (assay type): functional, cell-based
Test [1] is described as follows: Antiproliferative activity against human EC9706 cells after 72 hrs by MTT assay. Particulars: EC9706, 72 h. An outline of the steps:
(§1)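 Seeded at 5 × 10^3 cells/well and left 24 h. Medium then replaced with fresh medium holding compound over a range of concentrations, and cells incubated a further 72 h. 0.5 mg/mL MTT in PBS added for 4 h, formazan dissolved in DMSO, absorbance read at 562 nm. IC50 derived from percent inhibition across concentrations.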
A general note: Tetrazolium dyes change colour on reduction, which living cells bring about.

A short description of test [2]: Antiproliferative activity against human ECA109 cells after 72 hrs by MTT assay. The conditions noted are these: ECa-109, 72 h. An outline of the steps: as §1
For the next test, the system named is PC-3. In words: Antiproliferative activity against human PC3 cells after 72 hrs by MTT assay. Particulars: PC-3, 72 h. The procedure, abridged: as §1
The next test concerns HCT-116. The test can be described thus: Antiproliferative activity against human HCT116 cells after 72 hrs by MTT assay. Particulars: HCT-116, 72 h. An outline of the steps:
as §1

The IC50 is the midpoint of a concentration-inhibition curve. Consider `CCOC(=O)[C@]1(C)CCC[C@@]2(C)[C@@H]3CC[C@@]4(C)C[C@]3(CC[C@@H]21)[C@@H](O)[C@H]4NC(=S)Nc1cccc2ccccc12`, for which the IC50 was greater than 100 µM in test [1], 90.9 µM in test [2], greater than 100 µM in the test with PC-3 and greater than 100 µM with HCT-116.
As for `CCOC(=O)[C@]1(C)CCC[C@@]2(C)[C@@H]3CC[C@@]4(C)C[C@]3(CC[C@@H]21)[C@@H](O)[C@H]4O`, the IC50 in test [1] was 52.1 µM; in test [2], 90.3 µM; in the test with PC-3, 87.6 µM; in the test with HCT-116, greater than 100 µM.
For the molecule `CCOC(=O)[C@]1(C)CCC[C@@]2(C)[C@@H]3CC[C@@]4(C)C[C@]3(CC[C@@H]21)CC4=O`, the IC50 (in test [1]; in test [2]; in the test with PC-3; with HCT-116) was greater than 100 µM throughout.
For the molecule `CCOC(=O)[C@]1(C)CCC[C@@]2(C)[C@@H]3CC[C@](C)(C(=O)O)C[C@@]3(C(=O)O)CC[C@@H]21`, the IC50 (in test [1]; in test [2]; in the test on PC-3; in the test on HCT-116) was greater than 100 µM each time.
On to `CCOC(=O)[C@]1(C)CCC[C@@]2(C)[C@@H]3CC[C@@]4(C)C[C@]3(CC[C@@H]21)[C@@H](O)/C4=N\O`, for which the IC50 (in test [1]; in test [2]; in the test on PC-3; in the test on HCT-116) was greater than 100 µM each time.
Regarding `CCOC(=O)[C@]1(C)CCC[C@@]2(C)[C@@H]3CC[C@](C)(C(N)=O)C[C@@]3(C(=O)O)CC[C@@H]21`, the IC50 (in test [1]; in test [2]; with PC-3; with HCT-116) was greater than 100 µM in each case.
Take `CCOC(=O)[C@]1(C)CCC[C@@]2(C)[C@@H]3CC[C@@]4(C)C[C@]3(CC[C@@H]21)C(Br)C4=O` (some centres not stated): the IC50 (in test [1]; in test [2]; with PC-3; in the test with HCT-116) was greater than 100 µM throughout.
For the molecule `CCOC(=O)[C@]1(C)CCC[C@@]2(C)[C@@H]3CC[C@@]4(C)C[C@]3(CC[C@@H]21)C(=O)OC4=O`, the concentration for half-maximal inhibition (IC50) (in test [1]; in test [2]; in the test with PC-3; in the test with HCT-116) was greater than 100 µM throughout.
For the molecule `CCOC(=O)[C@]1(C)CCC[C@@]2(C)[C@@H]3CC[C@@]4(C)C[C@]3(CC[C@@H]21)C[C@H]4O`, the IC50 (in test [1]; in test [2]; in the test on PC-3; with HCT-116) was greater than 100 µM throughout.
Consider `CCOC(=O)[C@]1(C)CCC[C@@]2(C)[C@@H]3CC[C@@]4(C)C[C@]3(CC[C@@H]21)C(=O)[C@H]4NC(=S)Nc1ccccc1`, for which the IC50 (in test [1]; in test [2]; in the test with PC-3; with HCT-116) was greater than 100 µM throughout.
In the case of `CCOC(=O)[C@]1(C)CCC[C@@]2(C)[C@@H]3CC[C@@]4(C)C[C@]3(CC[C@@H]21)[C@@H](CN)[C@@H]4O`, the IC50 in test [1] was 4.01 µM; in test [2] it was 5.02 µM; with PC-3, 15.3 µM; in the test with HCT-116, 12.2 µM.
As to `CCOC(=O)[C@]1(C)CCC[C@@]2(C)[C@@H]3CC[C@@]4(C)C[C@]3(CC[C@@H]21)[C@H](CO)[C@H]4O`, the IC50 was 91.6 µM in test [1], 43.3 µM in test [2], greater than 100 µM in the test on PC-3 and greater than 100 µM with HCT-116.
On to `CCOC(=O)[C@]1(C)CCC[C@@]2(C)[C@@H]3CC[C@@]4(C)C[C@]3(CC[C@@H]21)[C@@H](O)[C@H]4NC(=S)Nc1ccccc1`, for which the IC50 was greater than 100 µM in test [1], 72.3 µM in test [2], greater than 100 µM in the test with PC-3 and greater than 100 µM with HCT-116.
As for `CCOC(=O)[C@]1(C)CCC[C@@]2(C)[C@@H]3CC[C@@]4(C)C[C@]3(CC[C@@H]21)C(=O)[C@H]4O`, the IC50 (in test [1]; in test [2]; with PC-3; in the test with HCT-116) was greater than 100 µM in each case.
Consider `CCOC(=O)[C@]1(C)CCC[C@@]2(C)[C@@H]3CC[C@](C)(C#N)C[C@@]3(C=O)CC[C@@H]21`, for which the IC50 (in test [1]; in test [2]; in the test with PC-3; in the test with HCT-116) was greater than 100 µM in each case.
On to `CCOC(=O)[C@]1(C)CCC[C@@]2(C)[C@@H]3CC[C@@]4(C)C[C@]3(CC[C@@H]21)[C@@H](O)[C@H]4NC(=O)[C@@H]1CCCN1`, for which the IC50 was 60.7 µM in test [1], 69.5 µM in test [2], greater than 100 µM with PC-3 and greater than 100 µM with HCT-116.
For `C[C@]12CC[C@H]3[C@]4(C)CCC[C@@](C)(CO)[C@H]4CC[C@@]3(C1)[C@@H](O)/C2=N\O`, the IC50 (in test [1]; in test [2]; with PC-3; in the test on HCT-116) was greater than 100 µM each time.
Take `CCOC(=O)[C@]1(C)CCC[C@@]2(C)[C@@H]3CC[C@@]4(C)C[C@]3(CC[C@@H]21)[C@H](/C=N/O)[C@H]4O`: the IC50 in test [1] is 56.6 µM; in test [2], 17.9 µM; in the test on PC-3, greater than 100 µM; in the test with HCT-116, greater than 100 µM.
`CCOC(=O)[C@]1(C)CCC[C@@]2(C)[C@@H]3CC[C@@]4(C)C[C@]3(CC[C@@H]21)C(=O)[C@H]4NC(=S)Nc1cccc2ccccc12`: the IC50 (in test [1]; in test [2]; in the test with PC-3; in the test with HCT-116) was greater than 100 µM in each case.
Take `C[C@@]12CC[C@@H]3[C@@](CC[C@H]4[C@@]3(C)CCC[C@@]4(C)C(=O)O)(CC1=O)C2` [ISOSTEVIOL]: the IC50 (in test [1]; in test [2]; with PC-3; in the test with HCT-116) was greater than 100 µM throughout.
As for `CCOC(=O)[C@]1(C)CCC[C@@]2(C)[C@@H]3CC[C@@]4(C)C[C@]3(CC[C@@H]21)[C@@H](O)[C@H]4N`, the IC50 is 19.3 µM in test [1], 41.3 µM in test [2], 25.4 µM in the test on PC-3 and 20.1 µM with HCT-116.
Taken in the same sequence, the figures for `CCOC(=O)[C@]1(C)CCC[C@@]2(C)[C@@H]3CC[C@@]4(C)C[C@]3(CC[C@@H]21)C(=O)[C@H]4N` were 97.2 µM, greater than 100 µM, greater than 100 µM and greater than 100 µM.
Taken in the same sequence, the figures for `CCOC(=O)[C@]1(C)CCC[C@@]2(C)[C@@H]3CC[C@@]4(C)C[C@]3(CC[C@@H]21)[C@H](C=O)[C@H]4N1CCCC1` were greater than 100 µM, 30.3 µM, greater than 100 µM and greater than 100 µM.
The corresponding values for `CCOC(=O)[C@]1(C)CCC[C@@]2(C)[C@@H]3CC[C@@]4(C)C[C@]3(CC[C@@H]21)C(=O)[C@H]4NC(=S)Nc1cc(C(F)(F)F)cc(C(F)(F)F)c1` are greater than 100 µM, greater than 100 µM, greater than 100 µM and greater than 100 µM.
Take `CCOC(=O)[C@]1(C)CCC[C@@]2(C)[C@@H]3CC[C@@]4(C)C[C@]3(CC[C@@H]21)[C@H](CNC(C)=O)[C@H]4OC(C)=O`: the IC50 (in test [1]; in test [2]; in the test with PC-3; with HCT-116) was greater than 100 µM throughout.
As to `CCOC(=O)[C@]1(C)CCC[C@@]2(C)[C@@H]3CC[C@@]4(C)C[C@]3(CC[C@@H]21)[C@H](C=O)[C@H]4O`, the IC50 was 24.4 µM in test [1], 26.5 µM in test [2], greater than 100 µM in the test with PC-3 and greater than 100 µM in the test with HCT-116.
With `CCOC(=O)[C@]1(C)CCC[C@@]2(C)[C@@H]3CC[C@@]4(C)C[C@]3(CC[C@@H]21)C(=O)[C@H]4NC(=O)[C@@H]1CCCN1`, the IC50 (in test [1]; in test [2]; with PC-3; in the test with HCT-116) was greater than 100 µM in each case.
In the case of `CCOC(=O)[C@]1(C)CCC[C@@]2(C)[C@@H]3CC[C@@]4(C)C[C@]3(CC[C@@H]21)[C@@H](O)[C@H]4NC(=S)Nc1cc(C(F)(F)F)cc(C(F)(F)F)c1`, the IC50 came out at 24.1 µM in test [1], 45.8 µM in test [2], 20.6 µM in the test on PC-3 and 14.3 µM in the test on HCT-116.
As for `CCOC(=O)[C@]1(C)CCC[C@@]2(C)[C@@H]3CC[C@@]4(C)C[C@]3(CC[C@@H]21)C(=O)C4=O`, the IC50 (in test [1]; in test [2]; with PC-3; in the test with HCT-116) was greater than 100 µM in each case.
Turning to `CCOC(=O)[C@]1(C)CCC[C@@]2(C)[C@@H]3CC[C@](C)(C#N)C[C@@]3(C(=O)O)CC[C@@H]21`, the IC50 (in test [1]; in test [2]; in the test on PC-3; in the test with HCT-116) was greater than 100 µM each time.
As for `CCOC(=O)[C@]1(C)CCC[C@@]2(C)[C@@H]3CC[C@@]4(C)C[C@]3(CC[C@@H]21)[C@H](CNC(C)=O)[C@H]4O`, the IC50 is 21.2 µM in test [1], 13.3 µM in test [2], greater than 100 µM with PC-3 and greater than 100 µM in the test on HCT-116.
For `CCOC(=O)[C@]1(C)CCC[C@@]2(C)[C@@H]3CC[C@@]4(C)C[C@]3(CC[C@@H]21)C(=O)/C4=N\O`, the IC50 (in test [1]; in test [2]; in the test on PC-3; with HCT-116) was greater than 100 µM in each case.
Take `CCOC(=O)[C@]1(C)CCC[C@@]2(C)[C@@H]3CC[C@]4(C)C=C(C=O)[C@@]3(CC[C@@H]21)C4`: the IC50 in test [1] is greater than 100 µM; in test [2] it was greater than 100 µM; with PC-3 it was 40.3 µM; with HCT-116, greater than 100 µM.

For the origin of these results see ChEMBL document CHEMBL2069210, “D-ring modified novel isosteviol derivatives: design, synthesis and cytotoxic activity evaluation” (Bioorg Med Chem Lett, 2012).
